Assay outcomes: PubChem BioAssay, several laboratories
Rows were chosen to be rich in hits. Some 2.8% of all compounds tested hit in one or more screens of this group.
HTR2A ag: activates the mouse 5-HT2A serotonin receptor. P35363. CHO-K1 mHTR2A beta-arrestin complementation, luminescence; percent of 30 µM serotonin response. activation, % at 7.6 µM. hit rate 0.66% among 360,000;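 active = activation above a run cutoff, the mean activation of all tested compounds plus 3 SD, cut at about 14% in these data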;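 note: 0% = plate median of compound wells and 100% = 30 µM serotonin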
EBI2 antag: antagonists of human EBI2 receptor. P32249. hit rate 0.81% among 360,000. inhibition, % at 5 µM. EBI2 beta-arrestin recruitment, luminescence, 7a,25-OHC stimulated. AID 651636; in the data active = inhibition above about 38%;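 note: enzyme fragment complementation signal reports receptor beta-arrestin coupling in cells; 0% = agonist plus DMSO wells and 100% = wells without agonist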
Target sequence (P32249 whole entry, looked up, the tested form may be a part): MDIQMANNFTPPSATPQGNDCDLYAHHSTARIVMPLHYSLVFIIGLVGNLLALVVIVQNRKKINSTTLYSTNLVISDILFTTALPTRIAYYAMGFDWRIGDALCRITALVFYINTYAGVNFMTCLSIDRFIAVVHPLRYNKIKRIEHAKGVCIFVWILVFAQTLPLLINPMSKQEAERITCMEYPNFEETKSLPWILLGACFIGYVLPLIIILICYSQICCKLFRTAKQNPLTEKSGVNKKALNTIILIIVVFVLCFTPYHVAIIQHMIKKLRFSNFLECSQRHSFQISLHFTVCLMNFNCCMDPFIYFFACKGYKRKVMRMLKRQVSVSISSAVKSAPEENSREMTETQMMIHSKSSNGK
MC4R antagonist: blocks human MC4R cAMP signaling; MC4R-expressing cells, MTII-stimulated cAMP, LANCE TR-FRET; inhibition, % at 6.5 µM; hit rate 0.48% among 360,000;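 active = inhibition above its plate's cutoff, the mean of tested wells on that plate plus 3 SD, cut at about 29% in these data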;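 note: 0% = Melanotan II alone and 100% = Melanotan II plus saturating MCL0020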
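material = U2OS cells stably expressing human melanocortin 4 receptor (MC4R) | also added = Melanotan II challenge | dosing = single nominal compound dose of 6.5 µM | detection = TR-FRET with Eu-cAMP and labeled anti-cAMP, 671 nm | replication = singlicate | timing = compound 30 min, challenge 1 h, detection 1 h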
MC4R ag barr: human MC4R agonism via beta-arrestin; P32245; U2OS MC4R beta-arrestin complementation, luminescence; percent of melanotan II response, DMSO zero; activation, % at 8.9 µM; hit rate 0.98% among 360,000;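 active = activation above a per-plate cutoff, the mean activation of sample wells on that plate plus 3 SD, cut at about 8% in these data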
EBI2 antag conf: confirmation of human EBI2 receptor antagonists; shares compounds with EBI2 antag; hit rate 29% among 2,400; EBI2 beta-arrestin luminescence, 7a,25-OHC antagonism; inhibition, % at 5 µM;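 active = inhibition of at least 50%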
EBI2 ag: activates EBI2, counter-screen for EBI2 antagonists; shares compounds with EBI2 antag; EBI2-expressing cells, agonist mode, luminescence, 60 min; 0% vehicle, 100% 7α,25-dihydroxycholesterol control; activation, % at 5 µM; 2,400 tested, under 10 active; AID 652000;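 active = activation of at least 50%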
bGal cs: inhibits E. coli beta-galactosidase, counter-screen for EBI2 antagonists. inhibition, % at 5 µM. shares compounds with EBI2 antag. hit rate 1% among 2,400. purified beta-galactosidase, luminescent Galacton Star, 15 min;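 active = replicate-average signal at least 3 plate SD below neutral wells, shown as high inhibition, flagging enzyme-inhibiting false positives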;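 note: 0% = DMSO wells with enzyme and 100% = wells lacking enzyme; higher means stronger loss of beta-gal luminescence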
The depositor's hits bear a star; · = no result given.

SMILES	HTR2A ag	EBI2 antag	MC4R antagonist	MC4R ag barr	EBI2 antag conf	EBI2 ag	bGal cs
CCN(CC)S(=O)(=O)c1ccc(C(=O)NCc2ccc(C)cc2)cc1	-6	63*	3	0	55*	1	3
Cc1ccc2cccc(N=Cc3c(C)[nH]n(-c4ccccc4)c3=O)c2n1	-11	78*	-3	-7	67*	-1	11
COc1ccc(S(=O)(=O)N2CCC(C(=O)NCCc3c[nH]c4ccccc34)CC2)cc1	5	45*	6	-1	18	0	9
N#Cc1c(NC(=O)COC(=O)c2nccnc2N)sc2c1CCCC2	-6	-4	14	3	·	·	·
COc1ccc(CCC(=O)N2c3ccccc3N=C(c3ccc(C(F)(F)F)cc3)C2C(=O)NC(C)C)cc1 (configuration not stated)	-2	12	·	·	·	·	·
COC(=O)[C@]12CCCCC=C1N(Cc1ccc(Cl)cc1Cl)C(=O)[C@H](CC(=O)NCc1ccc(OC)c(OC)c1)C2	-5	25	·	·	·	·	·
Clc1cc2c(nn1)Nc1ccccc1S2	-3	-5	-26	4	·	·	·
O=C(c1cc2ccccc2o1)N1CCN(c2ccccn2)CC1	1	51*	1	-1	35	-1	-15
Cc1ccccc1S(=O)(=O)NC(=O)C1(C)CCN1C(=O)c1cccc(F)c1 (configuration not stated)	-1	0	13	-2	·	·	·
CCN(CC)S(=O)(=O)c1cccc(-c2nnc(SCCOc3ccccc3C)o2)c1	-4	50*	2	1	35	0	-1
COC(=O)c1cc(=O)n(Cc2ccco2)c(=Nc2ccc(F)cc2)s1	2	16	18	1	·	·	·
O=c1[nH][nH]c2c1C(c1ccc(F)cc1)OC(CCc1ccccc1)C2 (configuration not stated)	-4	8	·	·	·	·	·
Cc1nc(CS(=O)(=O)c2ccc(Cl)cc2)cc(Sc2ccccc2Cl)n1	-3	71*	17	4	47	0	3
CN1CCN(NC(=O)/C=C/c2ccc(Br)cc2)CC1	-4	78*	-6	-2	48	-1	-9
CCCOc1cccc(-c2cc(C(=O)N/N=C/c3ccccn3)c3ccccc3n2)c1	-18	48*	3	-8	61*	0	2
Cc1ccc(C(=O)C2CCN(C(=O)c3ccc(C)cc3)CC2)cc1	1	57*	-9	2	32	0	-14
CCOC(=O)C1(CC2CCCCO2)CCN(C(=O)Nc2ccc(SC)cc2)CC1 (configuration not stated)	-6	40*	-7	-3	19	1	2
COc1ccccc1N1CCN(C(=O)COc2ccc(Cl)cc2)CC1	-3	81*	4	-1	52*	1	4
Cc1ccc(C(=O)NCCOc2ccc(Cl)cc2)cc1	-4	51*	8	0	22	-1	-8
C=CC[C@@H](CC(=O)N[C@H](CO)Cc1ccccc1)C(=O)N[C@H](COC(=O)[C@H](CC=C)CC(=O)OC(C)(C)C)Cc1c[nH]c2ccccc12	-1	12	17	-1	·	·	·
CN(Cc1ccccc1)C(=O)c1cc2cc(F)ccc2[nH]1	-3	55*	1	1	58*	0	7
CCOC(=O)[C@H]1[C@H]2COc3ccc(C)cc3[C@@H]2N2C(=O)CN(Cc3ccc(C)cc3)C(=O)[C@@]12C	3	8	0	0	·	·	·
CCOc1ccc2nc(NC(=O)c3cccc(N4C(=O)CCC4=O)c3)sc2c1	5	-9	15	3	·	·	·
N#Cc1ccc(-c2cccs2)nc1SCc1cccnc1	-2	3	-22	-2	·	·	·
O=S(=O)(N/N=C/c1c(F)cccc1Cl)c1ccccc1	7	-5	2	-1	·	·	·
CN(C)CCCNC(=O)c1cccc(-c2cnc3cccnn23)c1	-1	-8	15	1	·	·	·
Cc1cccc(N2CCN(C(=O)c3ccc4[nH]c(C)c(C)c4c3)CC2)c1C	3	69*	-20	0	51*	0	-6
O=C(N/N=C/c1cccc2cccnc12)c1ccccc1O	-9	71*	-12	-5	81*	-1	-6
Cc1cc(C)c2c(=O)n3c(nc2c1)C(Cc1ccccc1)NC(=O)c1cc2ccccc2cc1-3 (configuration not stated)	1	76*	0	-1	38	-2	-11
